Test results from ChEMBL document CHEMBL1136233, “Bisphosphonates derived from fatty acids are potent inhibitors of Trypanosoma cruzi farnesyl pyrophosphate synthase” (Bioorg Med Chem Lett, 2003).

Tests used:
[1] = system: Trypanosoma cruzi; assay: Inhibitory concentration against Trypanosoma cruzi (epimastigotes); type: functional, organism-based
In short: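 Epimastigote growth inhibition; IC50 values are the means of three experiments.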

[2] = system: Trypanosoma cruzi; assay: Inhibitory concentration against Trypanosoma cruzi (amastigotes); type: functional, organism-based
[3] = system: Trypanosoma cruzi; assay: Maximum inhibitory activity against Trypanosoma cruzi (amastigotes); type: functional
[4] = system: Trypanosoma cruzi; assay: Maximum inhibitory activity against Trypanosoma cruzi (amastigotes)

SMILES	IC50 [1]	IC50 ([2]; Trypanosoma cruzi)	IC50 [2]	Inhibition [3]	Inhibition [4]
CCCC(P(=O)(O)O)P(=O)(O)O	> 100 µM	> 90 µM		28%	
CCCC(O)(P(=O)(O)O)P(=O)(O)O	> 70 µM				
CCCCCCC(O)(P(=O)(O)O)P(=O)(O)O			18.1 µM		
CCCCCC(P(=O)(O)O)P(=O)(O)O	> 70 µM				
CCCCC(P(=O)(O)O)P(=O)(O)O	> 70 µM	> 70 µM			
CCCCCC(O)(P(=O)(O)O)P(=O)(O)O	> 70 µM	> 70 µM			34%
CCCC(P(=O)(OCC)OCC)P(=O)(OCC)OCC	> 70 µM	> 70 µM		27%	
CCOP(=O)(OCC)C(CC)P(=O)(OCC)OCC		> 70 µM			
CCC(P(=O)(O)O)P(=O)(O)O	> 100 µM	> 100 µM		21%	

Continued, in another order:

IC50 [1]	IC50 ([2]; Trypanosoma cruzi)	IC50 [2]	SMILES	Inhibition [3]	Inhibition [4]
> 70 µM			CCCCCCCCCC(O)(P(=O)(O)O)P(=O)(O)O		
> 50 µM			CCCCCCCCCC(P(=O)(OCC)OCC)P(=O)(OCC)OCC		
	> 70 µM		CCCCCCCCCCCCCC(O)(P(=O)(O)O)P(=O)(O)O	10%	
> 70 µM	> 70 µM		CCCCCCCC(P(=O)(O)O)P(=O)(O)O	49%	
> 50 µM			CCCCCCCC(P(=O)(OCC)OCC)P(=O)(OCC)OCC		
> 50 µM			CCCCCCC(P(=O)(OCC)OCC)P(=O)(OCC)OCC		
> 70 µM	> 70 µM		CCCCCCC(P(=O)(O)O)P(=O)(O)O	47%	
> 70 µM	> 70 µM		CCCCCCCC(O)(P(=O)(O)O)P(=O)(O)O		41%
> 50 µM			CCCCCC(P(=O)(OCC)OCC)P(=O)(OCC)OCC		
> 50 µM	> 50 µM		CCCCCCCCC(P(=O)(OCC)OCC)P(=O)(OCC)OCC		
> 70 µM			CCCCCCCCCC(P(=O)(O)O)P(=O)(O)O		
> 70 µM	> 50 µM		CCCCC(P(=O)(OCC)OCC)P(=O)(OCC)OCC		
> 70 µM			CCCCCCCCC(P(=O)(O)O)P(=O)(O)O		
> 70 µM			CCCCCCCCC(O)(P(=O)(O)O)P(=O)(O)O		
